{"source": "PubChem BioAssay AID624363", "about": "(Broad Institute, 2012)", "note": "Values joined by “and” are separate entries in the source; they are usually repeats but may differ in a detail not shown here. Equal entries are not always repeated. Active and inactive are the calls of the source.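 The calls were made as follows: active = in every test run, a falling-signal curve whose half-maximal concentration is at most twice the top tested dose; inconclusive = runs disagree, flat fit at 30 to 70% inhibition, or poor fit; inactive = every test run inactive.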", "data": [{"tested_on": "SK-MEL-5 TRPM1 promoter luciferase reporter, 24 h", "experiment": "inhibitors of MITF-driven TRPM1 reporter, dose response, cell-based, SK-MEL-5, luciferase, dry powder, set 5 (AID 624363)", "settings": "not given", "how_it_was_run": "(§1)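 Assay system: SK-MEL-5 TRPM1 promoter luciferase reporter cells | Input: 2000 reporter cells per well | Doses: Test compounds added by pin transfer | Timing: 24 h compound treatment, 37 °C | Measured by: SteadyGlo luminescence | Controls: Parthenolide at 27 µM as positive control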", "values": [{"smiles": "O=C1C(Nc2ccccc2)=C(N2CCOCC2)C(=O)c2ccccc21", "AC50": "12.8 µM and 7.07 µM"}, {"smiles": "C=CCNC1=C(Nc2ccccc2)C(=O)c2ccccc2C1=O", "AC50": "15.4 µM"}]}, {"tested_on": "not listed separately", "experiment": "inhibitors of MITF-driven TRPM1 reporter, dose response, cell-based, SK-MEL-5, luciferase, dry powder, set 5 (AID 624363)", "settings": "SK-MEL-5 TRPM1 promoter luciferase reporter, 24 h; at 35 µM (top of the series)", "how_it_was_run": "as §1", "values": [{"smiles": "COc1ccc(C2=C(NC(=O)c3ccc(OC)cc3-c3cccc(OC)c3)C(=O)c3ccccc3C2=O)cc1", "activity change, negative = inhibition": "-14.7% (inactive)"}, {"smiles": "O=C1C(NS(=O)(=O)c2ccc(Br)cc2)=C(N2CCN(c3ccccc3)CC2)C(=O)c2ccccc21", "activity change, negative = inhibition": "-44.3% (inactive)"}, {"smiles": "C=CCNC1=C(NCC=C)C(=O)c2ccccc2C1=O", "activity change, negative = inhibition": "-12.8% (inactive)"}, {"smiles": "O=C(NC1=C(N2CCN(c3ccccc3)CC2)C(=O)c2ccccc2C1=O)c1ccccc1", "activity change, negative = inhibition": "-32.8% (inactive)"}, {"smiles": "COc1ccc(C2=C(NC(=O)c3ccc4ccccc4c3)C(=O)c3ccccc3C2=O)cc1", "activity change, negative = inhibition": "-15.2% (inactive)"}, {"smiles": "O=C(NC1=C(c2ccc(Oc3ccccc3)cc2)C(=O)c2ccccc2C1=O)c1ccccc1", "activity change, negative = inhibition": "-5.77% (inactive)"}]}]}
